ChEMBL document CHEMBL4616691 (ACS Med Chem Lett, 2020)
In brackets after ≈: the same amount, converted by molar mass. Activity calls are given as the source filed them. The calls are words filed in the database; no cut-off is given here.

Columns and labels:
[1] = Inhibition of NPC1/VDAC1 in HUVEC cells assessed as reduction in cell proliferation pretreated for 24 hrs followed by [3H]thymidine incorporation by scintillation counter method; assay type: cell-based; conditions: Homo sapiens
Method in brief: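 HUVEC proliferation read by [³H]-thymidine incorporation, giving IC50. Mean ± SD of three independent experiments, each run in triplicate.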

[2] = Thermodynamic solubility in 0.001N HCl by HPLC analysis; assay type: physicochemical; conditions: for solubility thermodynamic: 0.001N HCl, read-out: Therm_solubility
Method in brief: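 Thermodynamic solubility measured in 0.001 N HCl (pH 3), chosen to resemble acidic gastric fluid. Dissolved compound quantified by HPLC and reported in […].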

[3] = target: T1, NPC intracellular cholesterol transporter 1 (Homo sapiens) (UniProt O15118); assay: Inhibition of NPC1 in HUVEC cells assessed as accumulation of cholesterol in perinuclear structure at 0.2 uM incubated for 24 hrs by filipin staining based confocal microscopy analysis; assay type: cell-based
T1 sequence (whole entry): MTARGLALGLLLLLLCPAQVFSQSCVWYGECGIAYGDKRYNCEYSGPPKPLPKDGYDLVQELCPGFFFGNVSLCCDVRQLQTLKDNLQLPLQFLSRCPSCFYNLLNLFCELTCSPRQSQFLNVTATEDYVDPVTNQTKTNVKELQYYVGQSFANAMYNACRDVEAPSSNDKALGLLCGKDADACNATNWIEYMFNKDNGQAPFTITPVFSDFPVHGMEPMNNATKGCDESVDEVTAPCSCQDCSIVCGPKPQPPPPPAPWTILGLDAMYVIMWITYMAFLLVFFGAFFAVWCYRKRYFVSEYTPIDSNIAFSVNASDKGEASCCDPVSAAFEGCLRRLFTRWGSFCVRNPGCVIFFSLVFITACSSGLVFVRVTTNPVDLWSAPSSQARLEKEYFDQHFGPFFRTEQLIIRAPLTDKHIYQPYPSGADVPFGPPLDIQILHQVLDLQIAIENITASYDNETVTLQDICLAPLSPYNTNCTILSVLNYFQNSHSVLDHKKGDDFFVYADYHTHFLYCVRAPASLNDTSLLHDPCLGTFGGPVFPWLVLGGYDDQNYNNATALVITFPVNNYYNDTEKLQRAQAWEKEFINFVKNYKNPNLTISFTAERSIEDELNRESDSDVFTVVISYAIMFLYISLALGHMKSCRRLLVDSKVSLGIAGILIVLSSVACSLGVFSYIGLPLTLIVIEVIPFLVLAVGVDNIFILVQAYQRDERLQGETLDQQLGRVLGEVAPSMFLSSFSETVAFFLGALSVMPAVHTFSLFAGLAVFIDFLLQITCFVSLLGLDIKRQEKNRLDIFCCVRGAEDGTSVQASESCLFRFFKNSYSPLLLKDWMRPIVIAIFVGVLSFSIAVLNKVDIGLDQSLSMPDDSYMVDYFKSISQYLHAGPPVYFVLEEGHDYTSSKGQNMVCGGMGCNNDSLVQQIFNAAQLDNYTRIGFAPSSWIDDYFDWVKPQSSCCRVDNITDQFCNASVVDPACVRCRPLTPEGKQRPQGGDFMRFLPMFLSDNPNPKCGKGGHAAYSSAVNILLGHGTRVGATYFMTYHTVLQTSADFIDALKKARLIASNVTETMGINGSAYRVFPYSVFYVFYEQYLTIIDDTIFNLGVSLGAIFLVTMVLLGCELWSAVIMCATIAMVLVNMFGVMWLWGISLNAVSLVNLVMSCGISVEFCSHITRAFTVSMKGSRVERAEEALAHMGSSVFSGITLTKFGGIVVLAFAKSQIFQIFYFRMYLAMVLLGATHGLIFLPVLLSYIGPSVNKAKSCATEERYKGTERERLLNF
Method in brief: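 Primary HUVECs incubated 24 h with 0.2 μM compound or DMSO. Intracellular cholesterol stained with filipin and imaged by confocal fluorescence microscopy, 25x objective.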

Cytochrome P450 3A4 = Cytochrome P450 3A4 (Homo sapiens, UniProt P08684); assay: Inhibition of CYP3A4 (unknown origin); assay type: ADME
HUVEC [4] = assay: Inhibition of NPC1/VDAC1 in HUVEC cells assessed as inhibition of tube formation at 3 uM measured after 24 hrs by Calcein-AM staining based fluorescence microscopy analysis relative to control; assay type: cell-based; conditions: Homo sapiens
Method in brief: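 HUVECs seeded on Matrigel-coated wells and treated with DMSO or 3 μM compound for 24 h. Networks stained with Calcein-AM and imaged by fluorescence microscopy. Total tube length quantified from the images against DMSO control. Mean ± SD of three independent experiments.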

[5] = target: AMP-activated protein kinase, AMPK (Homo sapiens) (UniProt P54646+O43741+P54619+Q9UGJ0+Q9Y478+Q13131+Q9UGI9); assay: Activation of AMPK in HUVEC cells assessed as phosphorylation of acetyl CoA carboxylase measured after 24 hrs by Western blot analysis; assay type: cell-based
Method in brief: (§1)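 HUVECs exposed to test compound at 0.05, 0.25, 0.5, 1 or 2 μM, or DMSO vehicle, for 24 h. Lysates probed by western blot for VEGFR2, phospho- and total ACC, phospho- and total S6K, with β-actin as loading reference.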

[6] = target: Serine/threonine-protein kinase mTOR (Homo sapiens) (UniProt P42345); assay: Inhibition of mTOR in HUVEC cells assessed as reduction in phosphorylation of p70S6K measured after 24 hrs by Western blot analysis; assay type: cell-based; method in brief: as §1
[7] = target: Vascular endothelial growth factor receptor 2 (Homo sapiens) (UniProt P35968); assay: Inhibition of VEGFR2 glycosylation in HUVEC cells assessed as disappearance of VEGFR2 at 0.5 to 2 uM measured after 24 hrs by Western blot analysis; assay type: cell-based; method in brief: as §1
HUVEC [8] = assay: Effect on VEGFR2 localization in human HUVEC cells assessed as accumulation of VEGFR2 in perinuclear region at 2 uM by DAPI staining based confocal micrscopy; assay type: functional, cell-based
Method in brief: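 HUVECs treated with DMSO or 2 μM compound. Cells immunostained for VEGFR2 (green) and Golgi marker GM130 (red), nuclei counterstained with DAPI. Imaged by confocal microscopy, scoring perinuclear VEGFR2 and its colocalization with GM130.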

Cytochrome P450 3A4, sequence (P08684 whole entry): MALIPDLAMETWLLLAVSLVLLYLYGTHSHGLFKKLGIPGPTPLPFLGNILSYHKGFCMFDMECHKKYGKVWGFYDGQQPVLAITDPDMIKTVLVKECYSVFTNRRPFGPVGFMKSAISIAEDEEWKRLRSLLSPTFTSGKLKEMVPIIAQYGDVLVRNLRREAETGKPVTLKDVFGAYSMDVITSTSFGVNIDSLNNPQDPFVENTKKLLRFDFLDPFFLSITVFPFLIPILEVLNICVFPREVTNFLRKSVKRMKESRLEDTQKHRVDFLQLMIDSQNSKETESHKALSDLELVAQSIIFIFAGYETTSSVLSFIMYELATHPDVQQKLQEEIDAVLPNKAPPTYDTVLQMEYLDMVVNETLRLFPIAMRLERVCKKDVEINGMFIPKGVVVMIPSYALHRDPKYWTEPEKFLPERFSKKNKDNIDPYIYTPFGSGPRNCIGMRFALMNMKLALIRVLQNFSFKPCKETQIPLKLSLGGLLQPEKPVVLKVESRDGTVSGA
Vascular endothelial growth factor receptor 2 (Homo sapiens), sequence (P35968 whole entry): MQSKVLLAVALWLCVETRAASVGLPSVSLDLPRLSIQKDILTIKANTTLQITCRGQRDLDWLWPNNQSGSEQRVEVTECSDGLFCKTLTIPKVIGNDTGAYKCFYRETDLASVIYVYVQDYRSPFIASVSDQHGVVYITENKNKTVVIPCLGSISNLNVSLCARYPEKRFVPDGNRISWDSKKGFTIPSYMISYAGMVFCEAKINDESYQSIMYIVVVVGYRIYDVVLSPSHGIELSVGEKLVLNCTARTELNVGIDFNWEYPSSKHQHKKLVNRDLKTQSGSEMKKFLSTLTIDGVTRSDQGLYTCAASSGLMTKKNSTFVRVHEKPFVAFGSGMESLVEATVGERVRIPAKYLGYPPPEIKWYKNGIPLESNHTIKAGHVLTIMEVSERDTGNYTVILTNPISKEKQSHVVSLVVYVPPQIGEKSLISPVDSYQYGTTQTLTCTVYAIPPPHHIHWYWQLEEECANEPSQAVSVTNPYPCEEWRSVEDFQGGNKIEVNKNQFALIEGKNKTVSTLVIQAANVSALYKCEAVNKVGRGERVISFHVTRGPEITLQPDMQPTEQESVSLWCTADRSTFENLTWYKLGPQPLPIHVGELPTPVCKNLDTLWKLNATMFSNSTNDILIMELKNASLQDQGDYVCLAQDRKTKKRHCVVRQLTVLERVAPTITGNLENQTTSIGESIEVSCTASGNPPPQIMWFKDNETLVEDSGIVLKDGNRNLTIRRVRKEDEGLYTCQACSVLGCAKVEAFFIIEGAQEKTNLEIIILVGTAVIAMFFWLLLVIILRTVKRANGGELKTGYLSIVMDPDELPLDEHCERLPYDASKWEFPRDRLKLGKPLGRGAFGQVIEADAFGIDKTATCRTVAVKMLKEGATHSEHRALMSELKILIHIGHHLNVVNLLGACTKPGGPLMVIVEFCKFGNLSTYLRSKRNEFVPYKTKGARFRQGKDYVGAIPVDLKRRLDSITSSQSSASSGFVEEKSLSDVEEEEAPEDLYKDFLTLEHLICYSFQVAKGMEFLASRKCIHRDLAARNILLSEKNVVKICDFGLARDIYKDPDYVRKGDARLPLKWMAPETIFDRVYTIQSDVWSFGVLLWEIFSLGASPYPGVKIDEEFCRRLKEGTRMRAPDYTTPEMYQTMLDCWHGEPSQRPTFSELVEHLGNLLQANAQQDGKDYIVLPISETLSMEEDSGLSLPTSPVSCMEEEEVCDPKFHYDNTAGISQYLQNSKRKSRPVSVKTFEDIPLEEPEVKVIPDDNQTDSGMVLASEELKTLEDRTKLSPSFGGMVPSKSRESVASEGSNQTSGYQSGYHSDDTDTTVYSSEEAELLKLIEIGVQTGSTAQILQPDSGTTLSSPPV

With `CCC(C)n1ncn(-c2ccc(N3CCN(c4ccc(OC[C@@H]5CO[C@@](Cn6ccnc6)(c6ccc(Cl)cc6Cl)O5)cn4)CC3)c(F)c2)c1=O` (some centres not stated) as the molecule, how does the IC50 [1] read?
Its IC50 is 68 nM.

And the solubility thermodynamic [2]?
Its solubility thermodynamic is 125 µg/mL (≈ 173 µM).

Which results are given for `CCC(C)n1ncn(-c2ccc(N3CCN(c4ccc(OC[C@@H]5CO[C@@](Cn6cncn6)(c6ccc(Cl)cc6Cl)O5)nc4)CC3)cc2)c1=O` (some centres not stated)?
IC50 [1]: 687 nM; solubility thermodynamic [2]: 0.116 µg/mL (≈ 0.164 µM)

For `CCC(C)n1ncn(-c2ccc(N3CCN(c4ccc(OC[C@@H]5CO[C@@](Cn6ccnc6)(c6ccc(Cl)cc6Cl)O5)cc4)CC3)c(F)c2)c1=O` (some centres not stated), which IC50 [1] is on record?
Its IC50 is 70.1 nM.

What about the solubility thermodynamic [2] of the same molecule?
The solubility thermodynamic was 17.2 µg/mL (≈ 23.7 µM).

With `CCC(C)n1ncn(-c2ccc(N3CCN(c4ccc(OC[C@@H]5CO[C@@](Cn6cncn6)(c6ccc(Cl)cc6Cl)O5)cn4)CC3)cc2)c1=O` (some centres not stated) as the molecule, how does the IC50 [1] read?
Its IC50 is 380 nM.

What about the solubility thermodynamic [2] of the same molecule?
Its solubility thermodynamic is 0.114 µg/mL (≈ 0.161 µM).

For `CCC(C)n1ncn(-c2ccc(N3CCN(c4ccc(OC[C@@H]5CO[C@@](Cn6ccnc6)(c6ccc(Cl)cc6Cl)O5)nc4)CC3)cc2)c1=O` (some centres not stated), which IC50 [1] is on record?
Its IC50 is 468 nM.

What about the solubility thermodynamic [2] of the same molecule?
Its solubility thermodynamic is 6.48 µg/mL (≈ 9.19 µM).

Which IC50 [1] does the source give for `CCC(C)n1ncn(-c2ccc(N3CCN(c4ccc(OC[C@@H]5CO[C@@](Cn6ccnc6)(c6ccc(Cl)cc6Cl)O5)cc4)CC3)cn2)c1=O` (some centres not stated) here?
The IC50 was 636 nM.

What about the solubility thermodynamic [2] of the same molecule?
Its solubility thermodynamic is 41.3 µg/mL (≈ 58.6 µM).

Which IC50 [1] does the source give for `CCC(C)n1ncn(-c2ccc(N3CCN(c4ccc(OC[C@@H]5CO[C@@](Cn6cncn6)(c6ccc(Cl)cc6Cl)O5)nc4)CC3)c(F)c2)c1=O` (some centres not stated) here?
The IC50 was 446 nM.

And the solubility thermodynamic [2]?
Its solubility thermodynamic is 0.255 µg/mL (≈ 0.352 µM).

Which IC50 [1] does the source give for `CCC(C)n1ncn(-c2ccc(N3CCN(c4ccc(OC[C@@H]5CO[C@@](Cn6cncn6)(c6ccc(Cl)cc6Cl)O5)cn4)CC3)c(F)c2)c1=O` (some centres not stated) here?
The IC50 was 173 nM.

And the solubility thermodynamic [2]?
Its solubility thermodynamic is 0.848 µg/mL (≈ 1.17 µM).

Which IC50 [1] does the source give for `CCC(C)n1ncn(-c2ccc(N3CCN(c4ccc(OC[C@@H]5CO[C@@](Cn6cnnn6)(c6ccc(Cl)cc6Cl)O5)cn4)CC3)c(F)c2)c1=O` (some centres not stated) here?
Its IC50 is 108 nM.

What about the solubility thermodynamic [2] of the same molecule?
The solubility thermodynamic was 0.708 µg/mL (≈ 0.975 µM).

And the inhibition [3]?
The inhibition was “Active”.

For `CCC(C)n1ncn(-c2ccc(N3CCN(c4ccc(OC[C@@H]5CO[C@@](Cn6ccnc6)(c6ccc(Cl)cc6Cl)O5)cc4)CC3)nc2)c1=O` (some centres not stated), which IC50 [1] is on record?
The IC50 was 98.5 nM.

And the solubility thermodynamic [2]?
The solubility thermodynamic was 7.99 µg/mL (≈ 11.3 µM).

With `CCC(C)n1ncn(-c2ccc(N3CCN(c4ccc(OC[C@@H]5CO[C@@](Cn6cncn6)(c6ccc(Cl)cc6Cl)O5)cc4)CC3)c(F)c2)c1=O` (some centres not stated) as the molecule, how does the IC50 [1] read?
Its IC50 is 128 nM.

And the solubility thermodynamic [2]?
Its solubility thermodynamic is 0.0291 µg/mL (≈ 0.0402 µM).

Which results are given for `CCC(C)n1ncn(-c2ccc(N3CCN(c4ccc(OC[C@@H]5CO[C@@](Cn6cnnn6)(c6ccc(Cl)cc6Cl)O5)cc4)CC3)cc2)c1=O` (some centres not stated)?
solubility thermodynamic [2]: 0.321 µg/mL (≈ 0.455 µM); inhibition [3]: Active

Which IC50 [1] does the source give for `CCC(C)n1ncn(-c2ccc(N3CCN(c4ccc(OC[C@@H]5CO[C@@](Cn6cnnn6)(c6ccc(Cl)cc6Cl)O5)cn4)CC3)cc2)c1=O` (some centres not stated) here?
Its IC50 is 77.1 nM.

And the solubility thermodynamic [2]?
Its solubility thermodynamic is 0.951 µg/mL (≈ 1.34 µM).

What about the IC50 (Cytochrome P450 3A4) of the same molecule?
The IC50 was > 90000 nM.

And the inhibition (HUVEC [4])?
Its inhibition is 70%.

And the inhibition [3]?
The inhibition was “Active”.

And the Activity [5]?
The Activity was “Dose-dependent effect”.

And the inhibition [6]?
The inhibition was “Dose-dependent effect”.

What about the inhibition [7] of the same molecule?
Its inhibition is “Active”.

What about the Activity (HUVEC [8]) of the same molecule?
Its Activity is “Active”.

For `CCC(C)n1ncn(-c2ccc(N3CCN(c4ccc(OC[C@@H]5CO[C@@](Cn6ccnc6)(c6ccc(Cl)cc6Cl)O5)cn4)CC3)cc2)c1=O` (some centres not stated), which IC50 [1] is on record?
Its IC50 is 69.1 nM.

What about the solubility thermodynamic [2] of the same molecule?
The solubility thermodynamic was 2.94 µg/mL (≈ 4.16 µM).

For `CCC(C)n1ncn(-c2ccc(N3CCN(c4ccc(OCC5COC(Cn6cncn6)(c6ccc(Cl)cc6Cl)O5)cc4)CC3)cc2)c1=O` (configuration not stated) [ITRACONAZOLE], which Therm_solubility ([2]; buffer) is on record?
The Therm_solubility was 0.0101 µg/mL.

And the inhibition [3]?
Its inhibition is “Active”.

What about the Activity (HUVEC [8]) of the same molecule?
Its Activity is “Active”.

For `CCC(C)n1ncn(-c2ccc(N3CCN(c4ccc(OC[C@@H]5CO[C@@](Cn6cnnn6)(c6ccc(Cl)cc6Cl)O5)cc4)CC3)c(F)c2)c1=O` (some centres not stated), which IC50 [1] is on record?
Its IC50 is 153 nM.

What about the solubility thermodynamic [2] of the same molecule?
The solubility thermodynamic was 0.0528 µg/mL (≈ 0.0729 µM).

What about the IC50 (Cytochrome P450 3A4) of the same molecule?
The IC50 was > 90000 nM.

What about the inhibition [3] of the same molecule?
Its inhibition is “Active”.

Which results are given for `CCC(C)n1ncn(-c2ccc(N3CCN(c4ccc(OC[C@@H]5CO[C@@](Cn6cncn6)(c6ccc(Cl)cc6Cl)O5)cc4)CC3)cn2)c1=O` (some centres not stated)?
IC50 [1]: 188 nM; solubility thermodynamic [2]: 0.496 µg/mL (≈ 0.703 µM)

What does the source list for `CCC(C)n1ncn(-c2ccc(N3CCN(c4ccc(OC[C@@H]5CO[C@@](Cn6cncn6)(c6ccc(Cl)cc6Cl)O5)cc4)CC3)nc2)c1=O` (some centres not stated)?
IC50 [1]: 222 nM; solubility thermodynamic [2]: 0.0539 µg/mL (≈ 0.0763 µM)
